# Only some compounds are listed: those with a hit (about 2% of all), similar ones and a draw of the others.
# M1 antag: human M1 muscarinic receptor antagonists, primary screen, CHO-K1 cells, Fluo-8 calcium fluorescence, 1536-well; Muscarinic acetylcholine receptor M1 (Homo sapiens), P11229; CHO-K1 hM1, ACh EC80 antagonist; inhibition, % at 3 µM; actives 1.3% (n = 360,000); AID 588852, 2011;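 active = percent inhibition above its own plate's cutoff, namely the mean of that plate's compound wells plus 3 SD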;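 note: peak over basal fluorescence ratio during 140 s after agonist addition; 0% = ACh EC80 plus DMSO and 100% = DMSO alone without agonist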
# CHRM1 PAM: human M1 muscarinic receptor positive allosteric modulators, primary screen, CHO-K1 cells, Fluo-8 calcium fluorescence, 1536-well; Muscarinic acetylcholine receptor M1 (Homo sapiens), P11229; CHO-K1 hM1, ACh EC20; 0% = ACh EC20, 100% = maximal ACh; activation, % at 3 µM; actives 0.088% (n = 360,000); AID 588819, 2011; in the data active = activation above about 19%, passing the limit was not always enough
# CHRM5 PAM: human M5 muscarinic receptor positive allosteric modulators, primary screen, CHO-K1 cells, Fluo-8 calcium fluorescence; activation, % at 3 µM; Muscarinic acetylcholine receptor M5 (Homo sapiens), P08912; actives 0.3% (n = 360,000); CHO-K1 hM5, ACh EC20 PAM; 0% = ACh EC20, 100% = ACh EC100; AID 624038, 2012;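 active = activation above the run cutoff, the mean activation of all test compounds plus 3 SD, cut at about 18% in these data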
# Target sequence (P08912 whole entry, looked up): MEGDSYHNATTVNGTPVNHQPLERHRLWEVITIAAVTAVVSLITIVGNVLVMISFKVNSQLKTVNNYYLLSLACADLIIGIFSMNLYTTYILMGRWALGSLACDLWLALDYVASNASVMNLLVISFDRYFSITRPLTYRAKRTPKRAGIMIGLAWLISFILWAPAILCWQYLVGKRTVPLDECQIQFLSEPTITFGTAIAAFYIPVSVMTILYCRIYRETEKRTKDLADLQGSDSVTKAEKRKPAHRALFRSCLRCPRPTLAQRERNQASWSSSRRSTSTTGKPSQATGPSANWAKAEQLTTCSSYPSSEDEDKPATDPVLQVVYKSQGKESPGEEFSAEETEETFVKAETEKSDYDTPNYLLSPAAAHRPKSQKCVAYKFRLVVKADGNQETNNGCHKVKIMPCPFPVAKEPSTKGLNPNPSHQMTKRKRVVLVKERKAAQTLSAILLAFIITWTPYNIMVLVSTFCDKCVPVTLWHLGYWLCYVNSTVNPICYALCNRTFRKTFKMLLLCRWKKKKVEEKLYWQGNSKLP
#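 Measured by: Fluo-8 calcium fluorescence; material: human M5 receptor in CHO-K1 cells; schedule: Post-acetylcholine fluorescence recording 140 s; benchmarks: low control EC20 acetylcholine (0%), high control EC100 acetylcholine (100%); read-out: Max/basal fluorescence ratio as % of EC20–EC100 ACh window; compound: single dose, 3 µM nominal final test concentration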
# CHRM1 agonist: human M1 muscarinic receptor agonists, primary screen, Fluo-8 calcium fluorescence, CHO-K1 cells, HTS; Muscarinic acetylcholine receptor M1 (Homo sapiens), P11229; CHO-K1 hM1, agonist mode; 0% DMSO, 100% acetylcholine EC100; activation, % at 3 µM; actives 0.33% (n = 360,000); AID 588814, 2011;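 active = activation above the run's mean compound activation plus 3 SD, cut at about 16% in these data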;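 note: peak over basal fluorescence ratio within a 140 s kinetic read after compound addition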
# CHRM5 antagonist: human M5 muscarinic receptor antagonists, primary screen, CHO cells, Fluo-8 calcium fluorescence | Muscarinic acetylcholine receptor M5 (Homo sapiens), P08912 | CHO-hM5 cells, ACh EC80 | inhibition, % at 3 µM | actives 0.59% (n = 360,000);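 active = inhibition above a per-plate cutoff, the mean of that plate's test compounds plus 3 SD, cut at about 27% in these data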;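 note: 0% = acetylcholine EC80 with DMSO and 100% = DMSO without agonist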
# CHRM5 agonist: human M5 muscarinic receptor agonists, primary screen, CHO-K1 cells, Fluo-8 calcium fluorescence. Muscarinic acetylcholine receptor M5 (Homo sapiens), P08912. CHO-K1 hM5 cells; 0% DMSO wells, 100% maximal acetylcholine response. activation, % at 3 µM. actives 0.19% (n = 360,000). AID 624037, 2012;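 active = activation above the run's mean over test compounds plus 3 SD, cut at about 23% in these data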;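 note: signal is peak over basal fluorescence ratio across the kinetic read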
# Numbers without * were called inactive; . = no result given.
SMILES,M1 antag,CHRM1 PAM,CHRM5 PAM,CHRM1 agonist,CHRM5 antagonist,CHRM5 agonist
CCOC(=O)CSc1ccc(C(=O)NCCCN2CCOCC2)cc1[N+](=O)[O-],65.0*,-31.9,3.2,-11.1,9.5,-7.8
CCC(C(=O)Nc1cc(Cl)ccc1OC)c1ccccc1 (stereo not given),-17.9,16.2,18.6*,-9.1,-10.6,-4.0
Cn1c(SCC(=O)c2cc(Cl)c(Cl)s2)nnc1-c1ccco1,-17.1,10.4,19.2*,-0.6,-10.9,5.8
CC[n+]1c(/C=C/c2ccc(N(C)C)cc2)ccc2ccccc21,16.6,1.4,1.3,-11.9,4.6,-0.2
COC(=O)c1c(Sc2ccccc2)c2ccccc2n1C,-0.6,-8.1,-19.1,35.0*,24.2,57.5*
O=[N+]([O-])c1cc(C(F)(F)F)ccc1SCC(O)CO (stereo not given),-9.7,-0.2,26.2*,-0.6,16.6,8.8
CN(CC(=O)Nc1ccc(C#N)cc1)Cc1ccc(Cl)cc1,13.3,-8.7,-12.0,-5.5,13.6,-1.0
COc1ccc(/C=N/NC(=O)C(=O)N2CCCC2)cc1,6.8,-8.4,7.9,1.3,-1.9,2.5
CC(C)n1nnnc1C1c2ccccc2C(=O)N1Cc1cccc(F)c1 (stereo not given),.,.,2.0,.,-8.4,-4.3
Cc1coc2cc3oc(=O)c(CCC(=O)NC4CC4)c(C)c3cc12,31.4*,-21.1,-16.6,1.6,16.8,10.1
Cc1c2cnn(CC(=O)NCCCN3CCCCC3C)c(=O)c2c(C)n1Cc1ccccc1 (stereo not given),5.0,-9.8,-5.0,-6.0,4.0,-1.7
O=C(CCCSCCCC(=O)NN=Cc1ccccc1)NN=Cc1ccccc1,0.0,-8.1,2.0,0.8,11.0,-1.6
O=C(NCCCn1ccnc1)C(=O)NC1CCCCC1,-6.5,4.1,18.8*,-5.2,0.5,-1.3
Nc1nc2cc(Cl)c(Br)cc2o1,-6.2,1.1,5.0,0.9,-0.5,-1.5
CCc1ccc(CNC(=O)C2CCCN(c3nnc(C)c4c(C)n(-c5ccccc5)nc34)C2)cc1 (stereo not given),49.2*,-40.3,4.0,-13.0,0.7,-10.4
Nc1[nH]c(C(=O)c2ccccc2)c(-c2ccc(Cl)cc2)c1C(=O)NCc1ccco1,.,.,-7.1,.,4.4,2.6
COc1ccc(CN(C)[C@H]2C[C@H]3c4[nH]c5ccccc5c4CCN3C[C@H]2[C@H](C)O)cc1,8.8,-8.8,-3.1,-9.7,-6.6,-0.2
CC(c1ccccc1)N1C(=O)C2C3CCC(C3)C2C1=O (stereo not given),3.0,4.7,-0.5,-4.5,15.6,-2.1
CCc1nc(SCC(=O)Nc2cc(OC)ccc2OC)c2c(C)c(C)sc2n1,32.5*,-11.2,-2.1,-6.7,6.4,-0.8
Cc1ccc(NC2=NC(c3ccc(F)cc3)n3c(nc(C)cc3=O)N2)cc1 (stereo not given),18.9,-4.2,4.8,-4.3,5.2,1.5
COc1cc(NC(=O)c2cc([N+](=O)[O-])ccc2NC(=O)CN2CCN(c3ccccn3)CC2)cc(OC)c1,34.0*,-11.4,-14.4,-3.8,26.9,-2.2
CCc1nc2c(OCCC3CCCCC3)cccn2c1N(C)C(=O)c1ccc(C)cc1,0.8,-8.0,-3.6,-8.7,3.2,-2.5
CCCCOc1ccc(C(=O)NCC(=O)N2CCN(C/C=C/c3ccccc3)CC2)cc1,44.0*,-21.6,-8.7,12.2,9.0,-0.8
O=C(Nc1cccc([N+](=O)[O-])c1)Nc1ccc2c(c1)CCC2,15.1,-1.1,-14.3,5.3,35.1*,5.5
COc1ccc(NC(=O)COc2ccccc2Cc2ccccc2)cc1S(N)(=O)=O,37.4*,-16.8,-12.9,6.4,29.9*,8.9
SMILES,M1 antag,CHRM1 PAM,CHRM5 PAM,CHRM1 agonist,CHRM5 antagonist,CHRM5 agonist
O=c1[nH]c(=S)[nH]cc1Oc1ccc(Cl)cc1,-11.1,3.3,7.3,1.2,-5.6,1.7
CC(=O)c1ccc(S(=O)(=O)Nc2ccc(C(=O)NCC(c3cccs3)N3CCOCC3)cc2)cc1 (stereo not given),-14.3,4.2,-8.2,-2.3,7.1,-2.1
CCOC(=O)C1CCCN(C2CCN(Cc3nc(-c4ccccc4)no3)CC2)C1 (stereo not given),42.4*,-21.8,-17.8,41.7*,44.6*,-10.4
CCC1=NN(C(=O)c2ccc(Cl)cc2)C(O)(c2ccc(C)cc2)C1 (stereo not given),-7.0,9.2,-10.0,-2.0,-0.1,0.2
CCNC(=O)C1(C)CCCN(C(=O)c2ccc(OC)c(F)c2)C1 (stereo not given),-12.6,5.3,2.1,-3.0,1.7,-0.4
O=C(NCc1ccco1)c1ccc(-c2ccc3nccn3c2)cc1,-1.7,-0.4,-9.5,-3.4,9.4,0.0
CCOC(=O)C1CCCN(C/C=C/c2ccccc2)C1 (stereo not given),56.3*,-26.7,-32.9,-11.4,18.7,-25.0
COC(=O)[C@]12CCCCC=C1N(CCC1=CCCCC1)C(=O)[C@H](CC(=O)NCCc1ccccc1OC)C2,.,.,-10.3,.,11.5,-2.1
COc1cccc2c(=O)n(CC(=O)Nc3ccc(F)cc3F)ccc12,28.4*,-3.0,-3.8,-1.3,2.7,0.3
Cc1ccc(S(=O)(=O)N2C[C@H]3C(=O)C[C@@H]4C(=O)N(c5ccccc5)C(=O)[C@@H]4[C@@H]3C[C@H]2c2cccc(Cl)c2)cc1,23.4,-5.5,-10.9,-2.1,7.5,7.0
CCOC(=O)C1CCCN(C(=O)COc2ccccc2O)C1 (stereo not given),61.7*,-23.1,-28.6,73.6*,2.7,49.5*
O=C(Nc1ccncc1)c1ccc2c(c1)C(=O)N(C1CCCCC1)C2=O,35.5*,-15.1,-40.7,6.2,30.8*,5.8
O=C(CN1CCCCCC1)NN(Cc1ccccc1)c1ccccc1,55.8*,-22.9,-26.0,-8.1,12.3,-18.8
Cc1ccc(-n2c3nc(=O)[nH]c(=O)c-3cc3cc([N+](=O)[O-])ccc32)cc1C,30.1*,-28.0,2.8,-9.8,5.4,-4.0
CC(C)C(=O)NC(c1ccccc1)c1cc([N+](=O)[O-])c2cccnc2c1O (stereo not given),-10.5,8.9,3.0,-8.4,-2.8,-3.2
CCN1CCN(c2ncnc3sc(C)c(-c4ccccc4)c23)CC1,29.0*,-16.4,-6.4,-10.7,9.2,-5.6

# High-throughput results from PubChem.
